What all share (assay type): functional
One test deals with Enterococcus faecium. Briefly: Antibacterial activity against Enterococcus faecium isolate by conventional agar dilution method. In short, it runs like this: (§1)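 Inoculum: 3–5 colonies suspended to 0.5 McFarland, then diluted 1000-fold to 1.5 · 10⁵ CFU/mL. Compounds dissolved in DMSO, diluted with water to stock, then serially doubled in Mueller–Hinton broth to 1000, 512, 256, 128, 64, 32, 16, 8, 4 and 2 in a 12-well series. Equal volumes of dilution and bacterial suspension were combined. DMSO-only medium served as solvent control. Sulfamethoxazole was the reference.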
On the technique in general: Agar dilution tests growth on a series of plates holding different concentrations.

The next test has as its system Klebsiella pneumoniae. Briefly: Antibacterial activity against Klebsiella pneumoniae isolate by conventional agar dilution method. In short, it runs like this: as §1
For the next test, the system named is Pseudomonas aeruginosa. Briefly: Antibacterial activity against Pseudomonas aeruginosa ATCC 27853 by conventional agar dilution method. An outline of the steps:
as §1

In a further test the test system is Escherichia coli. Description: Antibacterial activity against Escherichia coli isolate by conventional agar dilution method. An outline of the steps:
as §1

Test [1] deals with Staphylococcus aureus. Description: Antibacterial activity against Staphylococcus aureus […] by conventional agar dilution method. In short, it runs like this:
as §1

Test [2] has as its system Staphylococcus aureus. Description: Antibacterial activity against Staphylococcus aureus isolate by conventional agar dilution method. An outline of the steps:
as §1

In brackets after ≈: the same amount, converted by molar mass.

As to `CC(=O)NS(=O)(=O)c1ccccc1`, the MIC against Enterococcus faecium, in the test on Klebsiella pneumoniae, against Pseudomonas aeruginosa, in the test with Escherichia coli, in the test with Staphylococcus aureus [1] and against Staphylococcus aureus [2] was > 1000 µg/mL throughout.

For the compound `CCC(=O)NS(=O)(=O)c1ccccc1`, the MIC in the test on Enterococcus faecium worked out at 64 µg/mL (≈ 300 µM); against Klebsiella pneumoniae, 256 µg/mL (≈ 1200 µM); in the test with Pseudomonas aeruginosa, 500 µg/mL (≈ 2340 µM); in the test on Escherichia coli it was 256 µg/mL (≈ 1200 µM); against Staphylococcus aureus [1], 128 µg/mL (≈ 600 µM); in the test with Staphylococcus aureus [2] it was 256 µg/mL (≈ 1200 µM).

`Cc1ccc(S(=O)(=O)NC(=O)c2ccccc2)cc1`: the MIC against Enterococcus faecium amounted to 128 µg/mL (≈ 465 µM); in the test on Klebsiella pneumoniae, 256 µg/mL (≈ 930 µM); against Pseudomonas aeruginosa, 256 µg/mL (≈ 930 µM); against Escherichia coli, 64 µg/mL (≈ 232 µM); in the test on Staphylococcus aureus [1] it was 256 µg/mL (≈ 930 µM); in the test with Staphylococcus aureus [2], 256 µg/mL (≈ 930 µM).

Regarding `O=C(NS(=O)(=O)c1ccccc1)c1ccccc1`, the MIC with Enterococcus faecium is 256 µg/mL (≈ 980 µM); with Klebsiella pneumoniae it was 256 µg/mL (≈ 980 µM); against Pseudomonas aeruginosa it was 256 µg/mL (≈ 980 µM); with Escherichia coli, 256 µg/mL (≈ 980 µM); with Staphylococcus aureus [1] it was 256 µg/mL (≈ 980 µM); with Staphylococcus aureus [2], 500 µg/mL (≈ 1910 µM).

`CS(=O)(=O)NC(=O)c1ccccc1`: the MIC was found to be 256 µg/mL (≈ 1280 µM) against Enterococcus faecium; 500 µg/mL (≈ 2510 µM) against Klebsiella pneumoniae; 500 µg/mL (≈ 2510 µM) in the test with Pseudomonas aeruginosa; 256 µg/mL (≈ 1280 µM) against Escherichia coli; 500 µg/mL (≈ 2510 µM) in the test with Staphylococcus aureus [1]; 256 µg/mL (≈ 1280 µM) with Staphylococcus aureus [2].

As for `CCCCC(=O)NS(=O)(=O)c1ccccc1`, the MIC in the test on Enterococcus faecium, against Klebsiella pneumoniae, in the test on Pseudomonas aeruginosa, in the test with Escherichia coli, against Staphylococcus aureus [1] and with Staphylococcus aureus [2] was > 1000 µg/mL in each case.

For the compound `Cc1cc(NS(=O)(=O)c2ccc(N)cc2)no1` [SULFAMETHOXAZOLE], the MIC in the test on Enterococcus faecium worked out at 4 µg/mL (≈ 15.8 µM); against Klebsiella pneumoniae it was 8 µg/mL (≈ 31.6 µM); against Pseudomonas aeruginosa, 8 µg/mL (≈ 31.6 µM); against Escherichia coli, 2 µg/mL (≈ 7.9 µM); in the test with Staphylococcus aureus [1] it was 2 µg/mL (≈ 7.9 µM); in the test on Staphylococcus aureus [2], 4 µg/mL (≈ 15.8 µM).

Consider `CCCCC(=O)NS(=O)(=O)c1ccc(C)cc1`, for which the minimal inhibitory concentration (MIC) against Enterococcus faecium, in the test with Klebsiella pneumoniae, against Pseudomonas aeruginosa, in the test on Escherichia coli, in the test with Staphylococcus aureus [1] and with Staphylococcus aureus [2] was > 1000 µg/mL each time.

Regarding `CCC(=O)NS(=O)(=O)c1ccc(C)cc1`, the MIC came out at 64 µg/mL (≈ 282 µM) in the test with Enterococcus faecium; 500 µg/mL (≈ 2200 µM) with Klebsiella pneumoniae; 500 µg/mL (≈ 2200 µM) in the test on Pseudomonas aeruginosa; 128 µg/mL (≈ 563 µM) in the test on Escherichia coli; 64 µg/mL (≈ 282 µM) in the test with Staphylococcus aureus [1]; 128 µg/mL (≈ 563 µM) with Staphylococcus aureus [2].

One may read the MIC as the lowest concentration that inhibits growth of the organism.

For the origin of these results see ChEMBL document CHEMBL1150303, “Synthesis, in vitro antibacterial and carbonic anhydrase II inhibitory activities of N-acylsulfonamides using silica sulfuric acid as an efficient catalyst under both solvent-free and heterogeneous conditions” (2008).
